Measured values taken from publication PMC4492447 (Journal of medicinal chemistry, 2012).

What was measured:
[1] = biological target: T1, CB1 (Homo sapiens, UniProt P21554); format: cell-based
[2] = tested on: MDCK-mdr1 cells; experiment: MDCK-mdr1 permeability assay; format: in vitro ADME, canine; conditions: apical to basal, 10 μM, 1 h at 37 °C
Summary of the method: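 MDCK cells transfected with human MDR1 grown on filters for 4 days to confluence in DMEM/F12 with 10% FBS and antibiotics. Test compound added apically in HBSS with 25 mM D-glucose, HEPES-buffered to pH 7.4. Apical and basal samples collected, dried under nitrogen, and quantified by LC-MS/MS in MRM mode. Percent transfer apical to basal reported; mean of 2–3 measurements.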

[3] = metabolic stability in human hepatic S9 fraction; format: in vitro ADME
Summary of the method: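 Pooled mixed-gender human hepatic S9 at 1 mg/mL, test compound at 10 μM final. Buffer: 50 mM potassium phosphate pH 7.4, 3 mM MgCl2, NADPH-regenerating system (1 mM NADP, 5 mM glucose-6-phosphate, 1 unit/mL G6PDH). Triplicates sampled at 0, 15, 30, 60, 120 min. Stopped with 3 vol acetonitrile; LC-MS/MS against standard curves in blank matrix. Read-out is percent remaining.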

[4] = pharmacokinetic evaluation in vivo, plasma and brain levels after oral dosing; design: species or system Sprague–Dawley rats
[5] = biological target: T1, CB1; format: binding; conditions: selectivity, [3H]CP55940 displacement
[6] = SD rats, 2–3 h postdose; cited from earlier work

T1 sequence (P21554 whole entry): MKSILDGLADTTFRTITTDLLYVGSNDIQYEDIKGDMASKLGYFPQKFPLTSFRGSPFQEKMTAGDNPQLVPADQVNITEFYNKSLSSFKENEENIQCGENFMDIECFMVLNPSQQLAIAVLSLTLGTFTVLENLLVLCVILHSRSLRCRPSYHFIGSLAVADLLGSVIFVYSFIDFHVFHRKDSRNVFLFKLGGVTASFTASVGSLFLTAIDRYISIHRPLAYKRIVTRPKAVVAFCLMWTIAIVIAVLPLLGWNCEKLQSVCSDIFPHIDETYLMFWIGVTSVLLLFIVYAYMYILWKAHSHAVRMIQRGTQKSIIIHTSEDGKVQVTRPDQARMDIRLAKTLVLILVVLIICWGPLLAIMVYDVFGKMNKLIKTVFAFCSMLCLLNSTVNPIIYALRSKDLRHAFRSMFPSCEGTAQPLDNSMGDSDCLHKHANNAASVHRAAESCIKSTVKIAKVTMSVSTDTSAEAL

Row | Structure (SMILES) | Kb [1] | further results
1 | CCNC(=O)N1CCC[C@H](Nc2ncnc3c2nc(-c2ccccc2Cl)n3-c2ccc(Cl)cc2)C1 [Compound 16c, (3S)-3-{[8-(2-Chlorophenyl)-9-(4-chlorophenyl)-9H-purin-6-yl]-amino}-N-ethylpiperidine-1-carboxamide] | 1150 nM | 
2 | CCCNC(=O)N1CCC(Nc2ncnc3c2nc(-c2ccccc2Cl)n3-c2ccc(Cl)cc2)CC1 [Compound 14e, 4-{[8-(2-Chlorophenyl)-9-(4-chlorophenyl)-9H-purin-6-yl]amino}-N-propylpiperidine-1-carboxamide] | 1960 nM | 
3 | CC(C)NC(=O)NC1CCN(c2ncnc3c2nc(-c2ccccc2Cl)n3-c2ccc(Cl)cc2)CC1 [Compound 17d, 1-{1-[8-(2-Chlorophenyl)-9-(4-chlorophenyl)-9H-purin-6-yl]-piperidin-4-yl}-3-(propan-2-yl)urea] | 133 nM | 
4 | CCCCNC(=O)NC1CCN(c2ncnc3c2nc(-c2ccccc2Cl)n3-c2ccc(Cl)cc2)CC1 [Compound 17f, 3-Butyl-1-{1-[8-(2-chlorophenyl)-9-(4-chlorophenyl)-9H-purin-6-yl]piperidin-4-yl}urea] | 49 nM | 
5 | CC(=O)NC1CCN(c2ncnc3c2nc(-c2ccccc2Cl)n3-c2ccc(Cl)cc2)CC1 [Compound 17g, N-{1-[8-(2-Chlorophenyl)-9-(4-chlorophenyl)-9H-purin-6-yl]-piperidin-4-yl}acetamide] | 631 nM | 
6 | O=C(NC1CCCCC1)NC1(c2ccccc2)CCN(c2ncnc3c2nc(-c2ccccc2Cl)n3-c2ccc(Cl)cc2)CC1 [Compound 13g, 3-{1-[8-(2-Chlorophenyl)-9-(4-chlorophenyl)-9H-purin-6-yl]-4-phenylpiperidin-4-yl}-1-cyclohexylurea] | 199 nM | 
7 | CCCNC(=O)NC1CCN(c2ncnc3c2nc(-c2ccccc2Cl)n3-c2ccc(Cl)cc2)CC1 [Compound 17e, 1-{1-[8-(2-chlorophenyl)-9-(4-chlorophenyl)-9H-purin-6-yl]-piperidin-4-yl}-3-propylurea] | 132 nM | 
8 | CC(=O)N1CCC[C@H](Nc2ncnc3c2nc(-c2ccccc2Cl)n3-c2ccc(Cl)cc2)C1 [Compound 16d, 1-[(3S)-3-{[8-(2-Chlorophenyl)-9-(4-chlorophenyl)-9H-purin-6-yl]-amino}piperidin-1-yl]ethan-1-one] | 4450 nM | 
9 | CC(C)NC(=O)N1CCC(Nc2ncnc3c2nc(-c2ccccc2Cl)n3-c2ccc(Cl)cc2)CC1 [Compound 14d, 4-{[8-(2-Chlorophenyl)-9-(4-chlorophenyl)-9H-purin-6-yl]amino}-N-(propan-2-yl)piperidine-1-carboxamide] | 495 nM | 
10 | CCNC(=O)NC1CCN(c2ncnc3c2nc(-c2ccccc2Cl)n3-c2ccc(Cl)cc2)CC1 [Compound 17c, 1-{1-[8-(2-Chlorophenyl)-9-(4-chlorophenyl)-9H-purin-6-yl]-piperidin-4-yl}-3-ethylurea] | 149 nM | 
11 | CC(=O)N1CCC[C@@H](Nc2ncnc3c2nc(-c2ccccc2Cl)n3-c2ccc(Cl)cc2)C1 [Compound 15d, 1-[(3R)-3-{[8-(2-Chlorophenyl)-9-(4-chlorophenyl)-9H-purin-6-yl]-amino}piperidin-1-yl]ethan-1-one] | 920 nM | 
12 | CCNC(=O)N1CCC[C@@H](Nc2ncnc3c2nc(-c2ccccc2Cl)n3-c2ccc(Cl)cc2)C1 [Compound 15c, (3R)-3-{[8-(2-Chlorophenyl)-9-(4-chlorophenyl)-9H-purin-6-yl]-amino}-N-ethylpiperidine-1-carboxamide] | 1500 nM | 
13 | CS(=O)(=O)N1CCC(Nc2ncnc3c2nc(-c2ccccc2Cl)n3-c2ccc(Cl)cc2)CC1 [Compound 14g, 8-(2-Chlorophenyl)-9-(4-chlorophenyl)-N-(1-methanesulfonylpiperidin-4-yl)-9H-purin-6-amine] | 1650 nM | 
14 | CCNC(=O)N1CCC(Nc2ncnc3c2nc(-c2ccccc2Cl)n3-c2ccc(Cl)cc2)CC1 [Compound 14c, 4-{[8-(2-Chlorophenyl)-9-(4-chlorophenyl)-9H-purin-6-yl]amino}-N-ethylpiperidine-1-carboxamide] | 1150 nM | 
15 | CC(C)(C)NC(=O)NC1(c2ccccc2)CCN(c2ncnc3c2nc(-c2ccccc2Cl)n3-c2ccc(Cl)cc2)CC1 [Compound 13a, 3-tert-Butyl-1-{1-[8-(2-chlorophenyl)-9-(4-chlorophenyl)-9H-purin-6-yl]-4-phenylpiperidin-4-yl}urea] | 19.2 nM | MDCK-mdr1 A to B [2]: <1%; metabolism in S9 fraction (in words) [3]: significant metabolism
16 | CCOC(=O)CNC(=O)NC1(c2ccccc2)CCN(c2ncnc3c2nc(-c2ccccc2Cl)n3-c2ccc(Cl)cc2)CC1 [Compound 13f, Ethyl 2-[({1-[8-(2-chlorophenyl)-9-(4-chlorophenyl)-9H-purin-6-yl]-4-phenylpiperidin-4-yl}carbamoyl)amino]acetate] | 171 nM | 
17 | NC1(c2ccccc2)CCN(c2ncnc3c2nc(-c2ccccc2Cl)n3-c2ccc(Cl)cc2)CC1 [Compound 11, 1-[8-(2-Chlorophenyl)-9-(4-chlorophenyl)-9H-purin-6-yl]-4-phe-nylpiperidin-4-amine] | 15.9 nM | MDCK-mdr1 A to B [2]: <1%
18 | CS(=O)(=O)N1CCC[C@H](Nc2ncnc3c2nc(-c2ccccc2Cl)n3-c2ccc(Cl)cc2)C1 [Compound 16e, 8-(2-Chlorophenyl)-9-(4-chlorophenyl)-N-[(3S)-1-methanesulfonylpiperidin-3-yl]-9H-purin-6-amine] | 6040 nM | 
19 | CC(C)(C)OC(=O)NC1(c2ccccc2)CCN(c2ncnc3c2nc(-c2ccccc2Cl)n3-c2ccc(Cl)cc2)CC1 [Compound 10, tert-Butyl N-{1-[8-(2-chlorophenyl)-9-(4-chlorophenyl)-9H-purin-6-yl]-4-phenylpiperidin-4-yl}carbamate] | 3.9 nM | MDCK-mdr1 A to B [2]: <1%
20 | CS(=O)(=O)NC1CCN(c2ncnc3c2nc(-c2ccccc2Cl)n3-c2ccc(Cl)cc2)CC1 [Compound 17h, N-{1-[8-(2-Chlorophenyl)-9-(4-chlorophenyl)-9H-purin-6-yl]-piperidin-4-yl}methanesulfonamide] | 71 nM | 
21 | CCNC(=O)NC1(c2ccccc2)CCN(c2ncnc3c2nc(-c2ccccc2Cl)n3-c2ccc(Cl)cc2)CC1 [Compound 13b, 1-{1-[8-(2-Chlorophenyl)-9-(4-chlorophenyl)-9H-purin-6-yl]-4-phenylpiperidin-4-yl}-3-ethylurea] | 443 nM | 
22 | CS(=O)(=O)NC1(c2ccccc2)CCN(c2ncnc3c2nc(-c2ccccc2Cl)n3-c2ccc(Cl)cc2)CC1 [Compound 12, N-{1-[8-(2-Chlorophenyl)-9-(4-chlorophenyl)-9H-purin-6-yl]-4-phenylpiperidin-4-yl}methanesulfonamide] |  | MDCK-mdr1 A to B [2]: <1%; brain penetration (in words) ([4]; SD rats, 10 mg/kg oral): limited brain penetration; time post dose of maximum concentration ([4]; SD rats, 10 mg/kg oral): 240 min; clearance (in words) ([4]; oral dosing in rats, 10 mg/kg): favorable clearance; oral absorption (in words) ([4]; oral dosing in rats, 10 mg/kg): excellent oral absorption
23 | CCCCNC(=O)N1CCC(Nc2ncnc3c2nc(-c2ccccc2Cl)n3-c2ccc(Cl)cc2)CC1 [Compound 14f, N-Butyl-4-{[8-(2-chlorophenyl)-9-(4-chlorophenyl)-9H-purin-6-yl]amino}piperidine-1-carboxamide] |  | CB2/CB1 Ki ratio [5]: >5
24 | CS(=O)(=O)N1CCC[C@@H](Nc2ncnc3c2nc(-c2ccccc2Cl)n3-c2ccc(Cl)cc2)C1 [Compound 15e, 8-(2-Chlorophenyl)-9-(4-chlorophenyl)-N-[(3R)-1-methanesulfonylpiperidin-3-yl]-9H-purin-6-amine] | 346 nM | 
25 | CCNC1(C(N)=O)CCN(c2ncnc3c2nc(-c2ccccc2Cl)n3-c2ccc(Cl)cc2)CC1 [Compound 2, otenabant] |  | brain exposure [6]: ~33%
26 | CCCCNC(=O)NC1(c2ccccc2)CCN(c2ncnc3c2nc(-c2ccccc2Cl)n3-c2ccc(Cl)cc2)CC1 [Compound 13e, 3-Butyl-1-{1-[8-(2-chlorophenyl)-9-(4-chlorophenyl)-9H-purin-6-yl]-4-phenylpiperidin-4-yl}urea] | 62 nM | 
27 | Clc1ccc(-n2c(-c3ccccc3Cl)nc3c(NC4CCNCC4)ncnc32)cc1 [Compound 14b, 8-(2-Chlorophenyl)-9-(4-chlorophenyl)-N-(piperidin-4-yl)-9H-purin-6-amine] | 5710 nM | 
